# Screening results as filed in PubChem.
# Rce1 inh: yeast Rce1p protease inhibitors, primary screen, biochemical, fluorescence, cell-free homogeneous. calls only. AID 2563, 2010. yeast membranes, quenched prenylated peptide cleavage fluorescence. 0.27% of 290,000 active. CAAX prenyl protease 2 (Saccharomyces cerevisiae (strain ATCC 204508 / S288c)), Q03530;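 active = fall in fluorescence gain of 50% or more versus controls, with final raw signal at or below 3038400; inconclusive = same 50% fall but final raw signal above 3038400; inactive = fall in fluorescence gain under 50%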;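 also: plate controls were neutral control wells for no effect and wells lacking membranes for full effect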
# Runt-CBFb FRET: inhibitors of RUNX1 Runt–CBFb binding, primary screen, biochemical, FRET, Cerulean-Runt, Venus-CBFb, uHTS; Runt-related transcription factor 1 (Homo sapiens) + Core-binding factor subunit beta …; Cerulean-Runt/Venus-CBFb FRET ratio 530/480, 1 h; inhibition, % at 20 µM; 0.46% of 220,000 active; AID 1496, 2009;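 active = inhibition over about 50% at 20 µM in the single-dose screen, limit read from the data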;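 also: 0% = DMSO wells and 100% = excess unlabeled CBFb competitor control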
# Target sequence (Q01196 whole entry, looked up): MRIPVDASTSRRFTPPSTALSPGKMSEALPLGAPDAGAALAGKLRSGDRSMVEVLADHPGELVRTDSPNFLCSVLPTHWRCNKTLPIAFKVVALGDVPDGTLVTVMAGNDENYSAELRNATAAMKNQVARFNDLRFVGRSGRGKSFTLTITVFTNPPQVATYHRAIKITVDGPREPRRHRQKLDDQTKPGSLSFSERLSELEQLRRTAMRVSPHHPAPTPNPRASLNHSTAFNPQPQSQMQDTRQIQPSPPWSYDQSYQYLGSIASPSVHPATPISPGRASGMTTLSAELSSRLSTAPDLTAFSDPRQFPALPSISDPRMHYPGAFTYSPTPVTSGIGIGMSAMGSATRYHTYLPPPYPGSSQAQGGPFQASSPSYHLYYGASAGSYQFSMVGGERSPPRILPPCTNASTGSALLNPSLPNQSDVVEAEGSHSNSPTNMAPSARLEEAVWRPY
# Target sequence (Q13951 whole entry, looked up): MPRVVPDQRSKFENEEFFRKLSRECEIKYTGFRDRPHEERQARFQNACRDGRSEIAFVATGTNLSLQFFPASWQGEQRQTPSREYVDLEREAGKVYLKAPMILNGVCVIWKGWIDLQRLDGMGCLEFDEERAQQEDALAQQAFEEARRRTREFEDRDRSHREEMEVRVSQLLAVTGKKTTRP
#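 Schedule: protein complex preformed 1 h, compound exposure 1 h, room temperature, dark; test system: Cerulean-labeled Runt domain protein; amount: 100 nM per protein; buffer or medium: Tris 50 mM pH 7.5, KCl, K2SO4, 0.01% BSA; read-out: loss of energy transfer signal; detection: FRET fluorescence; controls: 5 µM unlabeled CBFb as full-inhibition high control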
# Runt-SMMHC FRET: inhibitors of RUNX1 Runt–CBFb-SMMHC binding, primary screen, biochemical, FRET, Cerulean-Runt, Venus-CBFb-SMMHC, uHTS; Cerulean-Runt/Venus-CBFb-SMMHC FRET ratio 530/480, 1 h; inhibition, % at 20 µM; 0.74% of 220,000 active; Runt-related transcription factor 1 (Homo sapiens) + Core-binding factor subunit beta …; AID 1434, 2008;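 active = mean inhibition across duplicate retests at 20 µM reaching about 50%, limit read from the data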;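 also: 0% = DMSO wells and 100% = wells with excess untagged CBFb-SMMHC; inhibitors lower the FRET ratio by blocking Runt binding to CBFb-SMMHC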
# RanGTP-Impb inh: inhibitors of RanGTP-importin-beta interaction, primary screen, biochemical, FRET, CFP-Ran, YFP-importin-beta, homogeneous; Ran GTPase (GTP-bound) - importin-beta complex; cell-free CFP-Ran/YFP-importin-beta FRET ratio; inhibition, % (no concentration beside the values); 1.1% of 300,000 active; AID 2216, 2009;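 active = more than half of the replicate wells show a fall in the fluorescence ratio signal beyond about 16%, limit read from the data, passing the limit was not always enough; inconclusive = exactly half of the replicate wells pass the set limit; inactive = fewer than half of replicates pass the limit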;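 also: 0% = DMSO wells and 100% = Ran loaded with GDP instead of GTP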
# Vif inh: HIV Vif self-association inhibitors, primary screen, imaging, HEK293T, single point | 0.35% of 340,000 active | inhibition, % at 7.49 µM | HEK293T cells, Vif self-association by quenched fluorescence, 24 h | AID 602346, 2012; in the data active = inhibition above about 50%, passing the limit was not always enough; inconclusive = no clear call, values can overlap the other calls; inactive = below about 31%
# * = called active by the depositor; i = inactive; u = inconclusive; x = no result given; + = active, no number. In the library only some 1.7% were active in any assay of this set; here they are far more common.
SMILES,Rce1 inh,Runt-CBFb FRET,Runt-SMMHC FRET,RanGTP-Impb inh,Vif inh
O=[N+]([O-])c1cccc(N/N=C/c2cccc(O)c2O)c1,i,5,-5,3,64*
CC(=O)c1ccc(NC(=O)CCCN2C(=O)C(c3ccccc3)Oc3cccnc32)cc1 (stereo unspecified),i,x,x,-5,3
Cc1cccn2c(=O)c3cc(C(=O)NCc4cccnc4)c(=N)n(C)c3nc12,x,98*,74*,x,x
COc1cc2oc3ccc(C#Cc4ccccn4)cc3c(=O)c2cc1OC,i,x,x,-2,-8
CC(C)(C)c1cc(C(=O)N/N=C/c2ccco2)n[nH]1,i,2,-1,2,62*
CCCSc1ccc2nc(NC(=O)OC)[nH]c2c1,i,-1,-4,2,160*
Cn1c(SCC(=O)c2ccc(F)cc2)nnc1-c1cnccn1,i,-1,-5,-1,122*
CC(=O)c1ccc(OCc2cc(C(=O)NCCn3nc(C)cc3C)no2)cc1,i,x,x,-5,x
CC(C)C(c1nnnn1Cc1cccs1)N1CCN(C2CCCC2)CC1 (stereo unspecified),x,1,18,0,22
Cc1ccc(/C=N/Nc2ccnc3cc(Cl)ccc23)c(C)c1,i,-19,-21,-5,4
Cc1ccc(OCCN2C(=O)C(=O)c3cc(C)ccc32)cc1,+,x,x,-1,x
CCCCNC(=O)c1cc2c(=O)n3cccc(C)c3nc2s1,i,x,x,-2,x
CCCCN1C(=S)NC[C@@H]1Cc1cccc2ccccc12,i,0,-1,1,x
CCOc1ccc(NC(=O)C2=NN(c3ccccc3)C(=O)CC2)cc1S(=O)(=O)N1CCCCC1,x,x,x,x,-11
CCCCCn1c(=NC(=O)c2ccco2)c(C(=O)OCC)cc2c(=O)n3ccccc3nc21,i,11,42,137*,-5
COc1ccc(Sc2cnn(-c3ccccc3)c(=O)c2Cl)cc1,i,-2,-1,-2,51*
Cc1ccc(Nc2cc(=O)[nH]c(=O)[nH]2)cc1C,i,-1,1,9,57*
CCOC(=O)/C(C#N)=C1/C=C(C)NC(c2ccccc2O)=N1,i,25,61*,3,x
O=C(Nc1ncc([N+](=O)[O-])s1)c1cccs1,i,x,x,2,-26
Cc1ccc(S(=O)(=O)N2CCN(CC(=O)N/N=C/c3ccccc3OCC(=O)O)CC2)cc1,i,0,-3,1,x
CC1CCCC/C1=N\NC(=S)Nc1ccccc1 (stereo unspecified),i,2,-2,0,66*
CCC(C)NC(=O)CO/N=C/c1ccccc1OC(F)F (stereo unspecified),i,-3,-1,3,1
CC(=O)c1cc2c(cc1NC(=O)Nc1cccc(Cl)c1)OCCO2,i,19,62*,u,3
N#Cc1c(=O)c2nc(NCc3ccccc3)ncc2n2ccccc12,x,-14,57,38*,5
CC(C)CC(C(=O)O)N1C(=O)C2C3CC(C2C1=O)C1C(c2ccccc2)c2sc(=O)[nH]c2SC31 (stereo unspecified),i,13,29,100*,2
SMILES,Rce1 inh,Runt-CBFb FRET,Runt-SMMHC FRET,RanGTP-Impb inh,Vif inh
O=C(O)C1C2CCC(C2)C1C(=O)NCCc1cccc(Cl)c1 (stereo unspecified),i,x,x,-4,-3
CCOc1ccccc1C1C(C#N)=C(N)Oc2cc(N)ccc21 (stereo unspecified),i,12,105*,139*,5
CCN(CC(=O)Nc1ccccc1OC)CC(=O)Nc1ccccc1-c1ccccc1,i,-6,3,x,-1
CC(=O)N(\C=C/C=C/C=C1\Sc2ccccc2C1=O)c1ccccc1,i,-4,-32,11,2
CN1CCc2c(sc(NC(=O)Cc3ccc(F)cc3)c2C(N)=O)C1,i,x,x,131*,-3
O=C(O)CN1C(=O)C2C3CC(C2C1=O)C1C(c2ccccc2)c2sc(=O)[nH]c2SC31 (stereo unspecified),i,42,34,65*,-1
CCOC(=O)CC(=O)CSc1nc2c(c(C)c1C#N)CCC2,i,11,13,24*,-2
Cc1csc(-c2cnn(-c3ccccc3)c2NC(=O)c2cccc(C(F)(F)F)c2)n1,i,5,0,-3,x
COc1ccc(-c2ccc(CCC(=O)O)n2CC(C)C)cc1,i,27,51*,2,8
COC(=O)c1ccc(C(=O)OC)c(NC(=S)N2CCN(C)CC2)c1,i,12,21,32*,-1
COCC(=O)Nc1ccc2c(c1)[C@@H]1C[C@H](CC(=O)OC)O[C@@H](CO)[C@@H]1O2,x,x,x,x,4
CCN(CC)S(=O)(=O)c1ccc(/C=C/C(=O)Nc2ccc(Br)cc2F)cc1,i,1,1,2,-22
O=C(CCC(=O)N/N=C/c1cc(Cl)cc(Cl)c1O)NCc1ccccc1,i,20,92*,43*,-11
Cc1nc2ccc(NC(=O)c3cncc(Br)c3)cc2s1,i,-14,3,0,-2
O=C(O)C1C2CCC(O2)C1C(=O)Nc1ccc(Br)cc1F (stereo unspecified),i,x,x,7,-7
COc1ccccc1CNC(=O)CN1C(=O)NC2(CCCc3ccccc32)C1=O (stereo unspecified),x,x,x,x,-5
COc1ccccc1N(CCC#N)C(=S)Nc1ccc(S(=O)(=O)N2CCOCC2)cc1,x,x,x,x,6
Cc1cc(O)cc2c(=O)c3ccccc3sc12,i,5,9,u,8
CCOC(=O)c1ccc[n+](CC(=O)Nc2cc(C(F)(F)F)ccc2Cl)c1,i,-2,4,-2,53*
CCOc1ccc(S(=O)(=O)N(CC(=O)N2CCC(C(N)=O)CC2)c2ccc(F)cc2)cc1,i,x,x,27*,0
CC(C)CNC(=S)N(CCCO)Cc1cc2cc3c(cc2[nH]c1=O)OCCO3,i,x,x,31*,-6
Cc1ccc(/C=N/NC(=O)c2nnn(-c3nonc3N)c2CSc2ccccc2)cc1,i,1,3,5,-2
Cn1c(Cc2ccccc2)nc(=O)c2ccccc21,x,x,x,x,-3
O=C(N=c1ccn(-c2nc3ccccc3nc2NS(=O)(=O)c2ccc(Cl)cc2)cc1)c1cccs1,i,-305,-162,-72,82*
N#C/C(=C\c1c[nH]c2ccccc12)C(N)=O,i,3,-1,7,-10
O=C(Nc1cccc(S(=O)(=O)N2CCCCC2)c1)C1CC(=O)N(Cc2ccco2)C1 (stereo unspecified),i,1,-3,40*,-3
